Experimental data reported in the array DNA melting data of Ke et al. (doi:10.1101/2024.01.08.574731).

Experiments:
[1] = folding enthalpy; higher = less favourable; fluorescence melt of hairpins on a sequencing array, two-state fit; details: sodium 0.088 M
Method in brief: (§1)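 Library hairpins on a sequenced MiSeq flow cell carried annealed Cy3 and quencher oligos, and their Cy3 fluorescence was imaged in 50 mM Na-HEPES pH 8.0 with 25 mM NaCl, in 2.5 °C steps up to 60 °C. Signals were normalised to Cy3 before quenching and to control constructs. Melting temperature and folding enthalpy were obtained from bootstrapped two-state fits, combined by inverse-variance weighting across four replicates, and the fitted temperatures were then raised by 9.35 °C to match UV melts.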

[2] = melting temperature; fluorescence melt of hairpins on a sequencing array, two-state fit, raised by 9.35 °C to match UV melts; details: sodium 0.088 M
Method in brief: as §1

## GCCCTCGAAAGAGGTGGC ((((((....)))..)))
[1]
  folding enthalpy: -17.7 kcal/mol
[2]
  Tm: 48.4 °C

## GCCCTCGGAAACGAGAGC ((.((((....)))).))
[1]
  folding enthalpy: -27.2 kcal/mol
[2]
  Tm: 49.1 °C

## GCCCTCGGAAACGAGGAC (.(((((....))))).)
[1]
  folding enthalpy: -13.4 kcal/mol
[2]
  Tm: 50.3 °C

## GCCCTGCCGAAAGGCGGC (((..(((....))))))
[1]
  folding enthalpy: -9.83 kcal/mol
[2]
  Tm: 54.9 °C

## GCCCTGCGAAAGCACGGC (((.(((....))).)))
[1]
  folding enthalpy: -39.6 kcal/mol
[2]
  Tm: 52 °C

## GCCCTGCGAAAGCAGAGC ((.((((....)))).))
[1]
  folding enthalpy: -18.8 kcal/mol
[2]
  Tm: 60.4 °C

## GCCCTGCGAAAGCCGGGC ((((.((....)).))))
[1]
  folding enthalpy: -32.9 kcal/mol
[2]
  Tm: 69 °C

## GCCCTGCGAAAGCGGTGC ((.(.((....)).).))
[1]
  folding enthalpy: -20.2 kcal/mol
[2]
  Tm: 48 °C

## GCCCTGCGAAAGCTAGGC (((..((....))..)))
[1]
  folding enthalpy: -20.3 kcal/mol
[2]
  Tm: 55.2 °C

## GCCCTGCGAAAGCTGAGC ((.(.((....)).).))
[1]
  folding enthalpy: -13.9 kcal/mol
[2]
  Tm: 47.2 °C

## GCCCTTCGAAAGAATGGC (((.(((....))).)))
[1]
  folding enthalpy: -34.3 kcal/mol
[2]
  Tm: 47.4 °C

## GCCCTTGGAAACGAGGGC (((((.(....).)))))
[1]
  folding enthalpy: -41.4 kcal/mol
[2]
  Tm: 57.5 °C

## GCCGAACGAAAGTTGGC (((.(((....))))))
[1]
  folding enthalpy: -32.3 kcal/mol
[2]
  Tm: 57.2 °C

## GCCGAAGGAAACCTCGGC (((((.(....).)))))
[1]
  folding enthalpy: -34.6 kcal/mol
[2]
  Tm: 54.6 °C

## GCCGACCGAAAGGTGGC (((.(((....))))))
[1]
  folding enthalpy: -34 kcal/mol
[2]
  Tm: 62 °C

## GCCGACGAAAGTCAGGC ((((((....))).)))
[1]
  folding enthalpy: -39.5 kcal/mol
[2]
  Tm: 64.1 °C

## GCCGACGAAAGTCATGGC ((((((....)))..)))
[1]
  folding enthalpy: -34.5 kcal/mol
[2]
  Tm: 51.6 °C

## GCCGACGAAAGTCCAGGC ((((((....)))..)))
[1]
  folding enthalpy: -25.2 kcal/mol
[2]
  Tm: 51.7 °C

## GCCGACGAAAGTCCGGC ((((((....))).)))
[1]
  folding enthalpy: -31.1 kcal/mol
[2]
  Tm: 61.2 °C

## GCCGACGAAAGTCTGGC ((((((....))).)))
[1]
  folding enthalpy: -34.6 kcal/mol
[2]
  Tm: 58.2 °C

## GCCGACGGAAACGCCAGC ((.(.((....)).).))
[1]
  folding enthalpy: -13.3 kcal/mol
[2]
  Tm: 33.8 °C

## GCCGACGGAAACGTCAGC ((.((((....)))).))
[1]
  folding enthalpy: -23.6 kcal/mol
[2]
  Tm: 49.6 °C

## GCCGACTCGAAAGAGGGC (((..(((....))))))
[1]
  folding enthalpy: -23.1 kcal/mol
[2]
  Tm: 47.1 °C

## GCCGAGAAATCGGC (((((....)))))
[1]
  folding enthalpy: -28.4 kcal/mol
[2]
  Tm: 64.8 °C

## GCCGAGCGAAAGCAGGGC (((..((....))..)))
[1]
  folding enthalpy: -26.3 kcal/mol
[2]
  Tm: 57.2 °C

## GCCGAGCGAAAGCCCTGC ((.(.((....)).).))
[1]
  folding enthalpy: -13.7 kcal/mol
[2]
  Tm: 33.5 °C

## GCCGAGCGAAAGCCTGGC (((..((....))..)))
[1]
  folding enthalpy: -17 kcal/mol
[2]
  Tm: 62.6 °C

## GCCGAGCGAAAGCTGAGC ((..(((....)))..))
[1]
  folding enthalpy: -11.2 kcal/mol
[2]
  Tm: 51.2 °C

## GCCGAGCGAAAGCTGCGC ((..(((....)))..))
[1]
  folding enthalpy: -17.8 kcal/mol
[2]
  Tm: 56.4 °C

## GCCGAGGGAAACCTCAGC ((.((((....)))).))
[1]
  folding enthalpy: -23.7 kcal/mol
[2]
  Tm: 43.1 °C

## GCCGATCCGAAAGGAGGC (((..(((....))))))
[1]
  folding enthalpy: -36.8 kcal/mol
[2]
  Tm: 52.7 °C

## GCCGATGGAAACATCGAC (.(((((....))))).)
[1]
  folding enthalpy: -16.3 kcal/mol
[2]
  Tm: 48 °C

## GCCGCACCGAAAGGTGGC (((..(((....))))))
[1]
  folding enthalpy: -8.56 kcal/mol
[2]
  Tm: 53.5 °C

## GCCGCACGAAAGTGGGC (((.(((....))))))
[1]
  folding enthalpy: -20.9 kcal/mol
[2]
  Tm: 62.8 °C

## GCCGCAGCGAAAGCTGGC (((..(((....))))))
[1]
  folding enthalpy: -9.6 kcal/mol
[2]
  Tm: 56.7 °C

## GCCGCAGGAAACTGCAGC ((.((((....)))).))
[1]
  folding enthalpy: -19 kcal/mol
[2]
  Tm: 49 °C

## GCCGCCGAAAGGCGAGGC ((((((....)))..)))
[1]
  folding enthalpy: -14.4 kcal/mol
[2]
  Tm: 60.6 °C

## GCCGCCGAAAGGCTAGGC ((((((....)))..)))
[1]
  folding enthalpy: -27.9 kcal/mol
[2]
  Tm: 60.5 °C

## GCCGCGCGAAAGCATGGC (((..((....))..)))
[1]
  folding enthalpy: -26.7 kcal/mol
[2]
  Tm: 60.1 °C

## GCCGCGCGAAAGCCCTGC ((.(.((....)).).))
[1]
  folding enthalpy: -12.1 kcal/mol
[2]
  Tm: 28.6 °C

## GCCGCGCGAAAGCGACGC ((..(((....)))..))
[1]
  folding enthalpy: -11.9 kcal/mol
[2]
  Tm: 55.1 °C

## GCCGCGCGAAAGCGCAGC ((.((((....)))).))
[1]
  folding enthalpy: -15.2 kcal/mol
[2]
  Tm: 64 °C

## GCCGCGCGAAAGCTGGGC (((..((....))..)))
[1]
  folding enthalpy: -20 kcal/mol
[2]
  Tm: 56.3 °C

## GCCGCTCCGAAAGGAGGC (((..(((....))))))
[1]
  folding enthalpy: -9.81 kcal/mol
[2]
  Tm: 55.4 °C

## GCCGCTGGAAACAGCGAC (.(((((....))))).)
[1]
  folding enthalpy: -13.9 kcal/mol
[2]
  Tm: 52.6 °C

## GCCGGAGGAAACCCCGGC (((((.(....).)))))
[1]
  folding enthalpy: -36 kcal/mol
[2]
  Tm: 59.6 °C
